Laboratory results reported in ChEMBL document CHEMBL1145211, “Substituted 5,5'-diphenyl-2-thioxoimidazolidin-4-one as CB1 cannabinoid receptor ligands: synthesis and pharmacological evaluation” (J Med Chem, 2005).

Key:
[1] = molecular target: Cannabinoid receptor 2 (Homo sapiens) (UniProt P34972); assay: Displacement of [3H]CP-55940 from human CB2 receptor expressed in CHO cells at 10 uM; type: cell-based
Method in brief: (§1)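 Membranes (40 µg) from CHO cells stably expressing human CB1 or CB2, with 1 nM [3H]SR141716A (CB1) or 1 nM [3H]CP-55,940 (CB2), and compound at 10 µM. Incubated 1 h at 30 °C in Tris-HCl pH 7.4 with MgCl2, EDTA and 0.5% BSA. Nonspecific binding defined with 10 µM HU-210. Bound ligand recovered on PEI-treated GF/B filters for scintillation counting; reported as % radioligand displaced.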

Cannabinoid receptor 1 [2] = molecular target: T1, Cannabinoid receptor 1 (Homo sapiens, UniProt P21554); assay: Displacement of [3H]SR-141,716A from human Cannabinoid receptor 1 (CB1 receptor) expressed in CHO cells at 10 uM; type: cell-based; method in brief: as §1
T1 sequence (P21554 whole entry): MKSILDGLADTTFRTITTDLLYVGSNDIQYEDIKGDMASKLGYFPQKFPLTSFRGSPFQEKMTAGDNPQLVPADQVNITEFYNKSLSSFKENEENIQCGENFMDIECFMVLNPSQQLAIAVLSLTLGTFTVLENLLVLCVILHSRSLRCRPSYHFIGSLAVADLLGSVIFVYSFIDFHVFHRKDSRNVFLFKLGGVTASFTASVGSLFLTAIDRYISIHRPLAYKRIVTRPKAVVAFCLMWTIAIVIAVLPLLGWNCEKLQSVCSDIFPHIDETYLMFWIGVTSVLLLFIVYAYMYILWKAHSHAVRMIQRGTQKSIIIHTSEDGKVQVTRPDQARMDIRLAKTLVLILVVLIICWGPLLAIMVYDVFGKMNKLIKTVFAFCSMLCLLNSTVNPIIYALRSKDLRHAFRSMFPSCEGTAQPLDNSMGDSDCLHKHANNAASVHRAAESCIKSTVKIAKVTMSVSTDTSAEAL

Cannabinoid receptor 1 [3] = molecular target: T1, Cannabinoid receptor 1; assay: Inhibition of [3H]SR-141,716A binding to human CB1 receptor expressed in CHO cells; type: cell-based
Method in brief: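 Competition curves on hCB1-CHO membranes (40 µg) with 1 nM [3H]SR141716A and varying compound concentrations, up to 10^-5 M. Incubated 1 h at 30 °C, pH 7.4, 0.5% BSA; final DMSO below 0.1%. Nonspecific binding defined with 10 µM HU-210; filtration, then counting. Ki derived from IC50 by nonlinear fitting and Cheng-Prusoff (Kd 1.13 nM). Mean ± SEM of at least four experiments, each in duplicate.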

Cannabinoid receptor 1 [4] = molecular target: T1, Cannabinoid receptor 1; assay: biochemical; type: cell-based, CHO
Cannabinoid receptor 1 [5] = molecular target: T1, Cannabinoid receptor 1; conditions: CHO, at 10 µM
Cannabinoid receptor 1 [6] = molecular target: T1, Cannabinoid receptor 1; conditions: CHO, 10 uM

Chain of Cannabinoid receptor 2 (Homo sapiens) (P34972 whole entry): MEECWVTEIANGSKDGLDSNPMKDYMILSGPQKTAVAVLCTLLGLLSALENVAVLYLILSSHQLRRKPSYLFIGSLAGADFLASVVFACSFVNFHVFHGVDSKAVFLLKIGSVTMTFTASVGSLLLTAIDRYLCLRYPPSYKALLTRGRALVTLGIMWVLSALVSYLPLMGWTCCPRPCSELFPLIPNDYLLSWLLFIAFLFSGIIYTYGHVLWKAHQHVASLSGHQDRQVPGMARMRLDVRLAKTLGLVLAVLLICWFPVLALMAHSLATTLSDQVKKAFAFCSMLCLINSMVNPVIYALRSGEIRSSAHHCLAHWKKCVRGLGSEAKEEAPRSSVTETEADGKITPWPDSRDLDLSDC

SMILES | Displacement [1] | Displacement (Cannabinoid receptor 1 [2]) | Ki (Cannabinoid receptor 1 [3]) | Ki (Cannabinoid receptor 1 [4]) | Decrease (Cannabinoid receptor 1 [5]) | Increase (Cannabinoid receptor 1 [6])
O=C1N(CCc2ccccc2)C(=S)NC1(c1ccc(Br)cc1)c1ccc(Br)cc1 | < 10% | 54.6% | > 10 µM |  |  | 
CC(C)N1C(=O)C(c2ccc(Br)cc2)(c2ccc(Br)cc2)NC1=S | < 15% | 91.7% |  | 3.63 µM |  | 
CCCCCCCCN1C(=O)C(c2ccccc2)(c2ccccc2)NC1=S | < 20% | 38.8% |  |  |  | 
CC(C)CN1C(=O)C(c2ccccc2)(c2ccccc2)NC1=S | < 10% | 34.6% |  |  |  | 
CCCCN1C(=O)C(c2ccccc2)(c2ccccc2)NC1=S | < 10% | 42.8% |  |  |  | 
CCCCN1C(=O)C(c2ccc(Br)cc2)(c2ccc(Br)cc2)NC1=S | < 15% | 73.8% |  | 1.41 µM |  | 
O=C1N(Cc2ccccc2)C(=S)NC1(c1ccc(Br)cc1)c1ccc(Br)cc1 | < 10% | 76% |  | 0.993 µM | -74% | 
CC(C)CN1C(=O)C(c2ccc(Br)cc2)(c2ccc(Br)cc2)NC1=S | < 20% | 76.3% |  | 1.78 µM | -74% | 
CCCCCCN1C(=O)C(c2ccc(Br)cc2)(c2ccc(Br)cc2)NC1=S | < 10% | 45.5% |  |  |  | 
C=CCN1C(=O)C(c2ccccc2)(c2ccccc2)NC1=S | < 15% | 40% |  |  |  | 
C=CCN1C(=O)NC(c2ccc(I)cc2)(c2ccc(I)cc2)C1=O |  |  |  |  | -74% | 
O=C1N(CCCO)C(=S)NC1(c1ccccc1)c1ccccc1 | < 10% | 20.8% |  |  |  | 
CCCCCCCCN1C(=O)C(c2ccc(Br)cc2)(c2ccc(Br)cc2)NC1=S | < 10% | 23.4% |  |  |  | 
CCCCCCCCN1C(=O)C(c2ccc(Cl)cc2)(c2ccc(Cl)cc2)NC1=S | < 10% | 36.6% |  |  |  | 
CCCCCCN1C(=O)C(c2ccccc2)(c2ccccc2)NC1=S | < 10% | 38.5% |  |  |  | 
O=C1NC(c2ccc(Br)cc2)(c2ccc(Br)cc2)C(=O)N1Cc1ccccc1 |  |  |  |  | -74% | 
CCN1C(=O)C(c2ccc(Br)cc2)(c2ccc(Br)cc2)NC1=S | < 20% | 90.9% |  | 2.19 µM |  | 
CCN1C(=O)C(c2ccccc2)(c2ccccc2)NC1=S | < 10% | 40% |  |  |  | 

SMILES | Displacement [1] | Displacement (Cannabinoid receptor 1 [2]) | Ki (Cannabinoid receptor 1 [3]) | Ki (Cannabinoid receptor 1 [4]) | Decrease (Cannabinoid receptor 1 [5]) | Increase (Cannabinoid receptor 1 [6])
C=CCN1C(=O)C(c2ccc(I)cc2)(c2ccc(I)cc2)NC1=S | < 20% | 94.2% |  | 0.589 µM | -74% | 
CCCCN1C(=O)NC(c2ccc(Br)cc2)(c2ccc(Br)cc2)C1=O |  |  |  |  | -74% | 
CCCCN1C(=O)NC(c2ccc(I)cc2)(c2ccc(I)cc2)C1=O |  |  |  | 1.82 µM | -74% | 
O=C1N(Cc2ccco2)C(=S)NC1(c1ccccc1)c1ccccc1 | < 15% | 59.2% |  |  |  | 
O=C1N(Cc2ccccc2)C(=S)NC1(c1ccccc1)c1ccccc1 | < 10% | 44.7% |  |  |  | 
C=CCN1C(=O)C(c2ccc(Br)cc2)(c2ccc(Br)cc2)NC1=S | < 15% | 87.2% |  | 0.871 µM | -74% | 
CCCCCCCN1C(=O)C(c2ccc(Cl)cc2)(c2ccc(Cl)cc2)NC1=S | < 10% | 67.8% |  |  |  | 
CCCCN1C(=O)C(c2ccc(I)cc2)(c2ccc(I)cc2)NC1=S | < 20% | 77.4% |  | 0.724 µM | -74% | 
O=C1N(Cc2ccccc2)C(=S)NC1(c1ccc(Cl)cc1)c1ccc(Cl)cc1 | < 15% | 74.2% |  | 2.19 µM | -74% | 
O=C1N(CCc2ccccc2)C(=S)NC1(c1ccc(Cl)cc1)c1ccc(Cl)cc1 | < 15% | 79.4% |  | 3.8 µM |  | 
CC(C)CN1C(=O)C(c2ccc(Cl)cc2)(c2ccc(Cl)cc2)NC1=S | < 20% | 76.1% |  | 2.09 µM | -74% | 
CCCCCCCN1C(=O)C(c2ccccc2)(c2ccccc2)NC1=S | < 10% | 28.8% |  |  |  | 
CCCCCCCN1C(=O)C(c2ccc(Br)cc2)(c2ccc(Br)cc2)NC1=S | < 10% | 34.2% |  |  |  | 
O=C1N(CCc2ccccc2)C(=S)NC1(c1ccccc1)c1ccccc1 | < 10% | 29.3% |  |  |  | 
COCCCN1C(=O)C(c2ccccc2)(c2ccccc2)NC1=S | < 15% | 29.4% |  |  |  | 
CCCCCCC(C)(C)c1cc(O)c2c(c1)OC(C)(C)[C@H]1CC=C(CO)C[C@H]21 [DEXANABINOL] |  |  |  | 0.0186 µM |  | 130%
CC(C)N1C(=O)C(c2ccccc2)(c2ccccc2)NC1=S | < 10% | 42.8% |  |  |  | 
